Bioassay records deposited in PubChem by several laboratories.
An excerpt weighted towards active compounds, which were near 1.6% of everything screened.
TPT1 inh = inhibitors of Candida albicans tRNA 2'-phosphotransferase TPT1 | AID 1962 | 300,000 tested, 0.81% active | inhibition, % at 5 µM | recombinant caTPT1, FP RNA substrate dephosphorylation;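 active = inhibition above the mean of all tested compounds plus 3 SD, set per screening campaign, cut at about 24% in these data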;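 note: plate controls were DMSO alone for no effect and ferristatin control at 100 nM for full effect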
CSN inh = inhibitors of human CSN-mediated cullin deneddylation; Purified CSN, SCF-Nedd8-OG deneddylation, fluorescence polarization; inhibition, % at 12.5 µM; 360,000 tested, 0.38% active; AID 651999;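 active = pattern-corrected inhibition above about 35%, with an unprinted fluorescence ratio check between 0.5 and 1.5, limit read from the data, passing the limit was not always enough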;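 note: 0% = enzyme with substrate and 100% = substrate without enzyme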
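test system = HEK293T-derived human Csn5 enzyme | amount = 0.24 nM Csn5 enzyme, final concentration | medium = Tris/NaCl/DTT buffer, pH 7.5 | schedule = 90 min reaction at room temperature | signal = FP | evaluation = inhibition of Csn5 cleavage, % | compound dosing = single dose of 12.5 µM compound with 0.25% DMSO | probe or stimulus = 10 nM SCFSkp2-Nedd8OG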
HNF4A DNA FP = change in binding of human HNF4 alpha to DNA; HNF4a-FITC DNA binding, fluorescence polarization, 1 h; activity change, % at 10 µM; 360,000 tested, 0.3% active; AID 1224865; in the data active = activity change above about 30%, passing the limit was not always enough
Target sequence (P41235 whole entry, looked up): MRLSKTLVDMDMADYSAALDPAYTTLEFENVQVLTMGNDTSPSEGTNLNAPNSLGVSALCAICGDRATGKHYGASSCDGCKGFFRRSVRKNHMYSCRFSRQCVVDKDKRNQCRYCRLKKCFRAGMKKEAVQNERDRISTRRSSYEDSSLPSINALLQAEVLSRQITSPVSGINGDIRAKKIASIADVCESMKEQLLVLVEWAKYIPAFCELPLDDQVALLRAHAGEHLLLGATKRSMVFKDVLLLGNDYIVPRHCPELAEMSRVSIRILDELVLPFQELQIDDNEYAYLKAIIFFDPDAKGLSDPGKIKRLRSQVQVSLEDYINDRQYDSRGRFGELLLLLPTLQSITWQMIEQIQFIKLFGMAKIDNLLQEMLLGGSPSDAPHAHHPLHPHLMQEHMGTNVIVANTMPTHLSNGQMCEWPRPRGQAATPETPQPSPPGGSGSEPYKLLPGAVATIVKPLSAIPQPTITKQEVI
Rpn11 inh = inhibitors of human proteasome Rpn11; O00487; human 26S proteasome, Ub4-pepOG fluorescence polarization; 20S core pre-blocked with epoxomicin; inhibition, % at 20 µM; 360,000 tested, 0.59% active;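 active = inhibition at 20 µM, scaled to each plate's controls, above about 33%, limit read from the data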
SENP1 inh = SENP1 (human) catalytic domain inhibition | recombinant SENP1 catalytic domain, CyPet-SUMO1-YPet FRET cleavage | inhibition, % at 10 µM | Q9P0U3 | 360,000 tested, 0.21% active | AID 624204;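 active = inhibition at least 30% at 10 µM, raw YFP signal under a set limit, fluorescence ratio 0.5 to 1.5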;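 note: 0% = enzyme with DMSO and 100% = no enzyme wells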
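Assay system – human recombinant His6-tagged SENP1 catalytic domain enzyme · Input – SENP1 enzyme, 20 pM final · Buffer or medium – Tris pH 8 buffer plus EDTA, NaCl, BME, BSA, NP40, catalase · Schedule – 50 min reaction at room temperature · Technique – FRET read of cyan and yellow fluorescence · Control set – no-enzyme wells low, DMSO-plus-enzyme wells high control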
Rpn11 inh conf = Rpn11 inhibition confirmation, single concentration. 1,900 tested, 29% active. purified human 26S proteasome, Ub4-pepOG fluorescence polarization; proteasome pretreated with epoxomicin. AID 602318. shares compounds with Rpn11 inh. inhibition, % at 20 µM
MMP-2 inh = counter-screen for RPN11 inhibitors: inhibition of human MMP-2; AID 602330; shares compounds with Rpn11 inh; 1,900 tested, 4% active; inhibition, % at 20 µM; recombinant MMP-2, FRET peptide cleavage fluorescence;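 note: human MMP-2 activated beforehand with APMA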
Thrombin inh = blocks bovine thrombin, flagging nonselective RPN11 hits | shares compounds with Rpn11 inh | bovine thrombin cleavage of Ub4-pepOG, fluorescence polarization | inhibition, % at 20 µM | 1,900 tested, 13% active | AID 602333;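 active = mean inhibition at least 40% at 20 µM, or signal 3 deviations below plate average, so some actives read negative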;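 note: plate controls were thrombin with DMSO for no effect and buffer wells lacking thrombin for full effect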
* = called active by the depositor; . = no result shown; + = active, no number. Cut-off read from the data, not from the text of the source, unless noted: active = inhibition above about 40%; inactive = the rest.

SMILES	TPT1 inh	CSN inh	HNF4A DNA FP	Rpn11 inh	SENP1 inh	Rpn11 inh conf	MMP-2 inh	Thrombin inh
Cc1cc(C(=O)N/N=C/c2ccc(-c3cccc(Cl)c3Cl)o2)n[nH]1	1	-3	13	59*	4	22	-34	-13
CCC(CC)C(=O)c1c[nH]c(C(=O)NCc2cccs2)c1	5	7	4	71*	0	-17	-36	-6
CCOC(=O)c1ccc(-c2ccc3oc(-c4ccsc4)cc(=O)c3c2)cc1F	.	-5	0	43*	-5	-8	-21	-11
COCCn1c(SCc2nc3scc(-c4ccc(Cl)cc4)c3c(=O)[nH]2)nnc1-c1cccc(C)c1	1	-1	15	50*	-4	24	-9	4
Cc1nnc(SCc2nc3scc(-c4ccccc4)c3c(=O)[nH]2)s1	14	13	17	43*	-5	42*	-2	32
CN(C)C(=O)Nc1ccccc1	0	-4	0	2	-2	.	.	.
Cc1ccc(C(=O)COc2ccc3c(C)cc(=O)oc3c2)cc1	0	-1	2	-1	2	.	.	.
CN1/C(=C\C=N\NC(=O)c2ccc(O)cc2)C(C)(C)c2ccccc21	-13	33	38*	72*	-88	38	-31	7
O=C(Cn1c(CO)nc2ccccc21)NCc1ccc2c(c1)OCO2	-4	5	4	5	-1	.	.	.
COc1cc(/C=C2/C(=O)ON=C2c2ccccc2)ccc1O	4	9	0	0	2	.	.	.
O=C(c1ccc(Cl)cc1)c1cn[nH]c1-c1ccccc1O	-1	-1	6	+	1	-3	0	5
O=C(COC(=O)CCNS(=O)(=O)c1ccc(Cl)cc1)Nc1ccccc1OC(F)F	.	-2	40*	89*	1	-21	-38	-24
CCC(=O)N1CCc2cc(S(=O)(=O)N3CCc4ccccc4C3)ccc21	-2	78*	0	56*	1	8	6	11
O=C(/C=C/c1ccco1)Nc1ccc(-c2nc3ccccc3[nH]2)cc1	-1	5	66*	56*	-16	5	-2	-35
O=S(=O)(Nc1nc2ccccc2nc1Nc1ccc2c(c1)OCO2)c1ccc(F)cc1	-2	15	12	38*	-11	14	6	-17
CCC(C)Sc1ccc([C@H]2N[C@@](Cc3ccccc3)(C(=O)OC)[C@H]3C(=O)N(C)C(=O)[C@@H]23)cc1 (some centres undefined)	1	-4	5	-9	-4	.	.	.
O=c1c(-c2cccnc2)nc2ccccc2n1C(c1ccccn1)c1nc2ccccc2[nH]1 (centres undefined)	.	6	-1	.	-1	.	.	.
CCC(C)C(=O)Nc1nc(C)c(-c2csc(Nc3ccc(Cl)cc3)n2)s1 (centres undefined)	9	11	6	39*	-15	20	14	-6
C[C@H](NC(=O)c1ccc(Cl)cc1)C(=O)NNC(=O)c1cccs1	.	-7	-1	1	2	.	.	.
CCN(C(=O)COC(=O)c1ccc2ccccc2n1)c1c(N)n(Cc2ccccc2)c(=O)[nH]c1=O	.	2	1	4	0	.	.	.
NS(=O)(=O)c1ccc2nc(NC(=O)Nc3ccc(F)cc3)sc2c1	10	23	43*	67*	-6	33	1	23
CC1CCCC(NC(=O)CCS(=O)(=O)c2cc3c(cc2Cl)NC(=O)CO3)C1C (centres undefined)	-5	4	-3	44*	2	-11	-7	-16
CNc1nc(SC(C)C(=O)Nc2ccc(Cl)c(Cl)c2)nc(N2CCOCC2)n1 (centres undefined)	3	1	3	12	0	.	.	.
Cc1c(NC(=O)c2cccc(-c3cc4ccccc4oc3=O)c2)cccc1-c1nc2ncccc2o1	2	13	3	138*	-2	110*	-27	0
CC(=O)O[C@@H]1C[C@@]2(C)[C@@H](CC[C@H]2[C@@H](C)/C=C\CC(C)C)C2=C[C@@H](O)[C@@]3(O)C[C@@H](O)[C@H](O)C[C@]3(CO)[C@]21O	.	-3	5	11	3	.	.	.
SMILES	TPT1 inh	CSN inh	HNF4A DNA FP	Rpn11 inh	SENP1 inh	Rpn11 inh conf	MMP-2 inh	Thrombin inh
COc1ccc(N(CC(=O)NCc2ccc3c(c2)OCO3)S(=O)(=O)c2ccccc2[N+](=O)[O-])c(OC)c1	-1	4	-4	56*	0	-12	-19	-7
Cc1ccnc(NS(=O)(=O)c2ccc(NC(=O)c3cc(-c4ccc(Br)cc4)nc4ccccc34)cc2)n1	3	1	3	38*	-39	18	10	8
CCOc1cc(/C=C2\SC(=S)N(NS(=O)(=O)c3ccc(C)cc3)C2=O)ccc1O	18	32	14	85*	83*	69*	18	57*
CCOC(=O)c1c(-n2c(C)cc(C=O)c2C)sc2c1CCCC2	-2	4	1	-3	-2	.	.	.
CCOC(=O)C1(CCCc2ccccc2)CCN(C(=O)C(C)n2cncn2)CC1 (centres undefined)	3	1	3	-1	1	.	.	.
CC(=O)Cc1nsc(NC(=O)c2ccc(-c3ccc(Cl)cc3Cl)o2)n1	-6	0	3	-1	-1	.	.	.
COc1ccc(-n2c(N)c(C(=O)NCc3ccco3)c3nc4ccccc4nc32)cc1	8	9	7	16	-19	.	.	.
O=C1CSC(=S)N1N=Cc1ccc(Cl)s1	.	13	36	59*	8	41*	31	37
CC(C)CN(C(=O)c1cccc(Cl)c1)c1c(N)n(Cc2ccccc2)c(=O)[nH]c1=O	.	-5	2	-4	-4	.	.	.
O=C(CSc1ncccc1C(=O)O)c1cccc(C(F)(F)F)c1	-2	-9	56*	121*	3	-4	-27	-12
O=C(NCCCN1CCOCC1)c1cc2c(=O)[nH]c3ccccc3c2s1	2	10	4	58*	6	-5	-22	-8
COc1cccc(CNC(=O)C2CCCN(C(=O)c3ccc(Cl)cc3)C2)c1 (centres undefined)	.	1	-1	3	0	.	.	.
Cc1ccc(N=Nc2c(O)[nH]c(=O)[nH]c2=O)cc1S(=O)(=O)Nc1ccc(Br)cc1	.	21	-6	50*	-7	108*	-11	72*
Cc1cc(SCC#N)nc2ccccc12	2	4	3	0	3	.	.	.
Cc1ccc(C2CC(c3cccs3)=NN2S(=O)(=O)c2ccc(C)cc2)cc1 (centres undefined)	-1	14	24	45*	-11	41*	-12	19
O=C(NC1C2CC3CC(C2)CC1C3)c1ccc(Br)o1 (centres undefined)	-1	1	-3	8	6	.	.	.
